Laboratory results reported in ChEMBL document CHEMBL3098105, “7,7'-Diazaindirubin--a small molecule inhibitor of casein kinase 2 in vitro and in cells” (Bioorg Med Chem, 2014).

Tests used:
[1] = target: Protein-tyrosine kinase 2-beta (Homo sapiens) (UniProt Q14289); assay: Inhibition of human Pyk2 assessed as residual activity at 1 uM relative to control
[2] = target: Serine/threonine-protein kinase Nek7 (Homo sapiens) (UniProt Q8TDX7); assay: Inhibition of human NEK7 assessed as residual activity at 1 uM relative to control
[3] = target: Serine/threonine-protein kinase Sgk1 (Homo sapiens) (UniProt O00141); assay: Inhibition of human SGK assessed as residual activity at 1 uM relative to control
[4] = target: Myosin light chain kinase, smooth muscle (Homo sapiens) (UniProt Q15746); assay: Inhibition of human MLCK assessed as residual activity at 1 uM relative to control
[5] = target: T1, CDK2/Cyclin A2 (Homo sapiens) (UniProt P24941+P20248); assay: Inhibition of CDK2/CycA (unknown origin) assessed as residual activity at 10 uM relative to control; format: protein-complex assay
[6] = test system: MCF7; assay: Cell cycle arrest in human MCF7 cells assessed as accumulation at sub-G1 phase at 1 uM after 24 hrs using propidium iodide staining by FACS analysis (reference value: 0.17%); format: functional
[7] = target: Serine/threonine-protein kinase N2 (Homo sapiens) (UniProt Q16513); assay: Inhibition of human PRK2 assessed as residual activity at 1 uM relative to control
[8] = target: Tyrosine-protein kinase Fer (Homo sapiens) (UniProt P16591); assay: Inhibition of human Fer assessed as residual activity at 1 uM relative to control
[9] = target: Serine/threonine-protein kinase MRCK alpha (Homo sapiens) (UniProt Q5VT25); assay: Inhibition of human MRCKalpha assessed as residual activity at 1 uM relative to control
[10] = target: Tyrosine-protein kinase BTK (Homo sapiens) (UniProt Q06187); assay: Inhibition of human BTK assessed as residual activity at 1 uM relative to control
[11] = target: cGMP-dependent protein kinase 1 (Homo sapiens) (UniProt Q13976); assay: Inhibition of human PKG1beta assessed as residual activity at 1 uM relative to control
[12] = target: Focal adhesion kinase 1 (Homo sapiens) (UniProt Q05397); assay: Inhibition of FAK fl (unknown origin) assessed as residual activity at 1 uM relative to control
[13] = target: Activated CDC42 kinase 1 (Homo sapiens) (UniProt Q07912); assay: Inhibition of human ACK1 assessed as residual activity at 1 uM relative to control
[14] = target: Serine/threonine-protein kinase WNK3 (Homo sapiens) (UniProt Q9BYP7); assay: Inhibition of human WNK3 assessed as residual activity at 1 uM relative to control
[15] = target: Fibroblast growth factor receptor 1 (Homo sapiens) (UniProt P11362); assay: Inhibition of FGF-R1 (unknown origin) assessed as residual activity at 10 uM relative to control
[16] = target: Serine/threonine-protein kinase 4 (Homo sapiens) (UniProt Q13043); assay: Inhibition of human MST1 assessed as residual activity at 1 uM relative to control
[17] = target: T2, Serine/threonine-protein kinase Chk1 (Homo sapiens) (UniProt O14757); assay: Inhibition of CHK1 (unknown origin) assessed as residual activity at 1 uM relative to control
T2 sequence (whole entry): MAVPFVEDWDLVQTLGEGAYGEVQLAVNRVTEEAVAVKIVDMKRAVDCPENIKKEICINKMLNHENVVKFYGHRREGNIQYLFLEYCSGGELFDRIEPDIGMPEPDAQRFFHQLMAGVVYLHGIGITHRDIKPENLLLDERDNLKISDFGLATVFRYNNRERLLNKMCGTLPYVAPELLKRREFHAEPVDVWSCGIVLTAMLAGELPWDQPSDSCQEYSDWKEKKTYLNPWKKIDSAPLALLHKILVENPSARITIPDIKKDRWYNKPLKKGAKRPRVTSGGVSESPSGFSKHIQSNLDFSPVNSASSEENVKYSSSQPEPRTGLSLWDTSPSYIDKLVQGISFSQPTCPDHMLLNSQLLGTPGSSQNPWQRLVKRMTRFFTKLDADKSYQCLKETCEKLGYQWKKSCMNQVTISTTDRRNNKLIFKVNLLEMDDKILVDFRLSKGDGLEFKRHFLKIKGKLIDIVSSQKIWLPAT

[18] = target: T1, CDK2/Cyclin A2 (Homo sapiens); assay: Inhibition of CDK2/CycA (unknown origin) assessed as residual activity at 1 uM relative to control; format: protein-complex assay
[19] = target: Tyrosine-protein kinase ABL1 (Homo sapiens) (UniProt P00519); assay: Inhibition of ABL1 (unknown origin) assessed as residual activity at 1 uM relative to control
[20] = target: 3-phosphoinositide-dependent protein kinase 1 (Homo sapiens) (UniProt O15530); assay: Inhibition of human PDK1 assessed as residual activity at 1 uM relative to control
[21] = target: Serine/threonine-protein kinase TAO2 (Homo sapiens) (UniProt Q9UL54); assay: Inhibition of human TAO2 assessed as residual activity at 1 uM relative to control
[22] = test system: OVCAR-8; assay: Antiproliferative activity against human OVCAR8 cells after 3 days by sulforhodamine B assay; format: functional; conditions: OVCAR-8, 72 h
In short: (§1)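 Tested in the NCI 60 cell line panel. GI50 is the concentration giving 50% inhibition of cell growth, and values are the mean of two series of tests.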

[23] = target: Mitogen-activated protein kinase 13 (Homo sapiens) (UniProt O15264); assay: Inhibition of human SAPK4 assessed as residual activity at 1 uM relative to control
[24] = test system: ACHN; assay: Antiproliferative activity against human ACHN cells after 3 days by sulforhodamine B assay; format: functional; conditions: 72 h; in short: as §1
[25] = target: Angiopoietin-1 receptor (Homo sapiens) (UniProt Q02763); assay: Inhibition of human Tie2 assessed as residual activity at 1 uM relative to control
[26] = target: Fibroblast growth factor receptor 3 (Homo sapiens) (UniProt P22607); assay: Inhibition of human FGFR3 assessed as residual activity at 1 uM relative to control
[27] = test system: SK-MEL-2; assay: Antiproliferative activity against human SK-MEL-2 cells after 3 days by sulforhodamine B assay; format: functional; conditions: SK-MEL-2, 72 h; in short: as §1
[28] = target: G protein-coupled receptor kinase 6 (Homo sapiens) (UniProt P43250); assay: Inhibition of human GRK6 assessed as residual activity at 1 uM relative to control
[29] = target: SRSF protein kinase 1 (Homo sapiens) (UniProt Q96SB4); assay: Inhibition of human SRPK1 assessed as residual activity at 1 uM relative to control
[30] = target: CDK3/Cyclin E (Homo sapiens) (UniProt P24864+Q00526); assay: Inhibition of human CDK3/cyclinE assessed as residual activity at 1 uM relative to control; format: protein-complex assay
[31] = test system: LOX IMVI; assay: Antiproliferative activity against human LOXIMVI cells after 3 days by sulforhodamine B assay; format: functional; conditions: 72 h; in short: as §1
[32] = target: Serine/threonine-protein kinase Sgk3 (Homo sapiens) (UniProt Q96BR1); assay: Inhibition of human SGK3 assessed as residual activity at 1 uM relative to control
[33] = target: Serine/threonine-protein kinase B-raf (Homo sapiens) (UniProt P15056); assay: Inhibition of wild type B-RAF (unknown origin) assessed as residual activity at 10 uM relative to control

Chain of SRSF protein kinase 1 (Homo sapiens) (Q96SB4 whole entry): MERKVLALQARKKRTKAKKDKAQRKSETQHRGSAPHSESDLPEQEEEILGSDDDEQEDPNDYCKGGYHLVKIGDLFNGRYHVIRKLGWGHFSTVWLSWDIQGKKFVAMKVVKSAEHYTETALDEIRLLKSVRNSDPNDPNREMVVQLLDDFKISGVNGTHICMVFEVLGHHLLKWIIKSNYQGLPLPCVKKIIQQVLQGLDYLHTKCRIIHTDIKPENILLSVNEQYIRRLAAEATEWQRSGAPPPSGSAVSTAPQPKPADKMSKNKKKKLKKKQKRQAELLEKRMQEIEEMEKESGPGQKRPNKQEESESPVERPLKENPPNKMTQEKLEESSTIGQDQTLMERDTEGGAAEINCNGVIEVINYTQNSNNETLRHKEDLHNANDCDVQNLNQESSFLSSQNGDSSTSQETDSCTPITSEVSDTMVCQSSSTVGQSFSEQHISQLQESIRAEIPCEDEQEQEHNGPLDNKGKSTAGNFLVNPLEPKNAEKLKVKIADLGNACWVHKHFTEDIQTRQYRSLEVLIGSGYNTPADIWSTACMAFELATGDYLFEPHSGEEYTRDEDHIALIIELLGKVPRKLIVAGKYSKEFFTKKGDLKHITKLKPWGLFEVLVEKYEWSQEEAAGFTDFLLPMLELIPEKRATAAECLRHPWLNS
Chain of Fibroblast growth factor receptor 3 (Homo sapiens) (P22607 23-806 limits assumed): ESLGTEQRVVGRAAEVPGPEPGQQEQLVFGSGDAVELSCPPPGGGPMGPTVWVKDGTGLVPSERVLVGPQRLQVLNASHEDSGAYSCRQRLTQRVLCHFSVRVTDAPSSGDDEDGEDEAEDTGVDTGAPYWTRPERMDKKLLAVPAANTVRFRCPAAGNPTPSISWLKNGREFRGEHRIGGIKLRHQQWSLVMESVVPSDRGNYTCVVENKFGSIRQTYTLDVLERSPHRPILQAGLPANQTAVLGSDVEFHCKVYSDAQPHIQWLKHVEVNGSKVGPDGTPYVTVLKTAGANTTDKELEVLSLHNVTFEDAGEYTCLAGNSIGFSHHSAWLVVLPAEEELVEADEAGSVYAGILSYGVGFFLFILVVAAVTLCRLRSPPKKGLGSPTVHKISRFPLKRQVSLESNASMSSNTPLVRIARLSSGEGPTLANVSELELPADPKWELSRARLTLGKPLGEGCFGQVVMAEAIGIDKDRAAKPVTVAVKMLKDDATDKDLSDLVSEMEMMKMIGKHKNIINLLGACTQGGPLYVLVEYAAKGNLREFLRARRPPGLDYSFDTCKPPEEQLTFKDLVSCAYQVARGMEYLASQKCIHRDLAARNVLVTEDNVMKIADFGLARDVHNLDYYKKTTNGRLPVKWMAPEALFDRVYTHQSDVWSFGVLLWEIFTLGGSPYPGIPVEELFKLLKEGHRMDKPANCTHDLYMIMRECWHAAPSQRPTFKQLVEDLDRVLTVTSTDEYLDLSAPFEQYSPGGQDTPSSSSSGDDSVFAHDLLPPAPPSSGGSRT
Chain of Tyrosine-protein kinase BTK (Homo sapiens) (Q06187 whole entry): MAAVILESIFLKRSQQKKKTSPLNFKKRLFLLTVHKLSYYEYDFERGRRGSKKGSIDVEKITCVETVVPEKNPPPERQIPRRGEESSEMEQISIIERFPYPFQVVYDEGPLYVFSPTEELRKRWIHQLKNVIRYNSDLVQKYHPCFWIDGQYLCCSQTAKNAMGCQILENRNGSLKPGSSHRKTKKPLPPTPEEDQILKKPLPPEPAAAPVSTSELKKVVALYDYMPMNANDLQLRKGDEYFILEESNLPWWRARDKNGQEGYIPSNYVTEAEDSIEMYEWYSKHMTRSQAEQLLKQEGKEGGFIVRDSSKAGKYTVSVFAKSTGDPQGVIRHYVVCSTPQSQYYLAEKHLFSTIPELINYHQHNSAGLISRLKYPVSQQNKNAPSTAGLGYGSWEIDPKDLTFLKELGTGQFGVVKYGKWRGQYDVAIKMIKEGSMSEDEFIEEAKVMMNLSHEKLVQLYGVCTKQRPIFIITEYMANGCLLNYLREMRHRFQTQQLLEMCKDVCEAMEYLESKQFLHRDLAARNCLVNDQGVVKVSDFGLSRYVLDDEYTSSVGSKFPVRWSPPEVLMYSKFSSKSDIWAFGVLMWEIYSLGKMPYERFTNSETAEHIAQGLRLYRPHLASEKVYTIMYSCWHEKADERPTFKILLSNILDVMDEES
Chain of Mitogen-activated protein kinase 13 (Homo sapiens) (O15264 whole entry): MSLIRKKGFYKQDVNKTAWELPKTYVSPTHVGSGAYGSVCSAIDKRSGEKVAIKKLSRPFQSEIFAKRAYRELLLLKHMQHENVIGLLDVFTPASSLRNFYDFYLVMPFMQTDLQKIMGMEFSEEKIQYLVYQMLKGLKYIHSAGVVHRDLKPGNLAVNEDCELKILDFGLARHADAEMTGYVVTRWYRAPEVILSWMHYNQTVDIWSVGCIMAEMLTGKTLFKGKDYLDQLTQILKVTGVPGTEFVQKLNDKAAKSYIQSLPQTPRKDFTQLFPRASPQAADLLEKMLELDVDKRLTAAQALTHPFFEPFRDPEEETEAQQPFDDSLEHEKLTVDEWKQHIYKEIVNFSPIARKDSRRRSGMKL
Chain of Protein-tyrosine kinase 2-beta (Homo sapiens) (Q14289 whole entry, looked up): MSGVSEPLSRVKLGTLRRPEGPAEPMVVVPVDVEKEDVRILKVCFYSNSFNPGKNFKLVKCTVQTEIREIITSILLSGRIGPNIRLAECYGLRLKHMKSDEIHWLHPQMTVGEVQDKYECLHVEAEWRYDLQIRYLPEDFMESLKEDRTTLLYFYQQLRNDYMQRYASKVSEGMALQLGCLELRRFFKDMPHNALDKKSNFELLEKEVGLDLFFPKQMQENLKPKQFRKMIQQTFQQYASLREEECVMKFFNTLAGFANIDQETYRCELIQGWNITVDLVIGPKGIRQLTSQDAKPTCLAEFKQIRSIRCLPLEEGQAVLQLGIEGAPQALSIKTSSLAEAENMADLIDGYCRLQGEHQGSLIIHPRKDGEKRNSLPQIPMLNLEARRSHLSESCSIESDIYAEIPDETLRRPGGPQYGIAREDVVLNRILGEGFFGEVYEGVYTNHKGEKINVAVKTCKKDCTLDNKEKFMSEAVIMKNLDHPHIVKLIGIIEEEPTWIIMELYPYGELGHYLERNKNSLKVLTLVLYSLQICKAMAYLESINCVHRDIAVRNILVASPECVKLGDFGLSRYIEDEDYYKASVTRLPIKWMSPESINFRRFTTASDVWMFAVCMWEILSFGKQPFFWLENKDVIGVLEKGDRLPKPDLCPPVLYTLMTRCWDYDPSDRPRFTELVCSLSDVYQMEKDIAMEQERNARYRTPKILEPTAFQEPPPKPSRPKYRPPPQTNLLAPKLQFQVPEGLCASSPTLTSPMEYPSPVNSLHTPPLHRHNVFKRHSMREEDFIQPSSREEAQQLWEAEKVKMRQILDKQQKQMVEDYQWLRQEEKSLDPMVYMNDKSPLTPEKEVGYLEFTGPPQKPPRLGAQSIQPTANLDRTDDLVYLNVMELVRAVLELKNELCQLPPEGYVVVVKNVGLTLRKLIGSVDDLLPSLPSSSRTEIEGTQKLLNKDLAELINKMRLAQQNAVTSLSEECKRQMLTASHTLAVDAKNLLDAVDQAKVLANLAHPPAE
Chain of cGMP-dependent protein kinase 1 (Homo sapiens) (Q13976 whole entry): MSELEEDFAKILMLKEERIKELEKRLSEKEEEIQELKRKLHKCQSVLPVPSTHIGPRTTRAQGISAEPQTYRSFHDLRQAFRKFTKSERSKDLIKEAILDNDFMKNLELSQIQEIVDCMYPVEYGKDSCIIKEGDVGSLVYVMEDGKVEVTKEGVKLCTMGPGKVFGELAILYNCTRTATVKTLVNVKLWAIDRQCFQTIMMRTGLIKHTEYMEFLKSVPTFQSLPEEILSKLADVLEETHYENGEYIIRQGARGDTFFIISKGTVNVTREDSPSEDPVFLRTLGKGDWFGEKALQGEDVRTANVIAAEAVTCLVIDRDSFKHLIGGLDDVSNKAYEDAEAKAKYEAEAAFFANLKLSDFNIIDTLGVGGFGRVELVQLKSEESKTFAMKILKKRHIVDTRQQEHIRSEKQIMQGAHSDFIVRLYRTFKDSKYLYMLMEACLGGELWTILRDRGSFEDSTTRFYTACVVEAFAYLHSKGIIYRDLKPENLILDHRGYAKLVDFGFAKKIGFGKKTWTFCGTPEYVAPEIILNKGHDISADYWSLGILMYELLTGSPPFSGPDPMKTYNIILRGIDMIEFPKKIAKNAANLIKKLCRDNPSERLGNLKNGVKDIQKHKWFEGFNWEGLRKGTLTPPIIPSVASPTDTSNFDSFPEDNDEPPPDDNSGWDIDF
Chain of Tyrosine-protein kinase Fer (Homo sapiens) (P16591 whole entry, looked up): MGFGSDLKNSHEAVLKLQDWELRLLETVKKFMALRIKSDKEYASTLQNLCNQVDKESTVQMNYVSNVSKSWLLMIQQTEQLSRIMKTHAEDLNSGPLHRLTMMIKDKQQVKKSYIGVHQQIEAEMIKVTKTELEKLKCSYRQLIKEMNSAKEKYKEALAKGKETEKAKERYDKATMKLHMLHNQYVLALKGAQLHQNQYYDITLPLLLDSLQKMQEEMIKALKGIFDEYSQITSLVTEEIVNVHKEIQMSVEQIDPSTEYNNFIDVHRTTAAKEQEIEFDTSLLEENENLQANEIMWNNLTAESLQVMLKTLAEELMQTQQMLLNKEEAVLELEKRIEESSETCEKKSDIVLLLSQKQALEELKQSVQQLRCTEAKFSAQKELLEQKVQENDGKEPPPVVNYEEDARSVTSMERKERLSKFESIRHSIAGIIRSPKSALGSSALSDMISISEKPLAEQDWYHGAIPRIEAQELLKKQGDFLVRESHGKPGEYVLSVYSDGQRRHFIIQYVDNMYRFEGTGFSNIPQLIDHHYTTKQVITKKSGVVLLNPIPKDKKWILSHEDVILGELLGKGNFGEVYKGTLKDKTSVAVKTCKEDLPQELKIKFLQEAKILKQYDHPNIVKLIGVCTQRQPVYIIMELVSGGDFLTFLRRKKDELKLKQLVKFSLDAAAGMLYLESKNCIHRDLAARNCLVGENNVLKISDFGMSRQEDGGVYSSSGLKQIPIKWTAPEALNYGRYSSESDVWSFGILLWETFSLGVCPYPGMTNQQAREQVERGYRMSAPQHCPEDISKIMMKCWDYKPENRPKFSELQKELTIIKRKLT

O=C1Nc2ncccc2/C1=C1/Nc2ncccc2C1=O
Activity [1]: 119%
Activity [2]: 57%
Activity [3]: 88%
Activity [4]: 73%
Activity [5]: 106%
Activity [6]: 0.16%
Activity [7]: 95%
Activity [8]: 102%
Activity [9]: 119%
Activity [10]: 140%
Activity [11]: 90%
Activity [12]: 94%
Activity [13]: 97%
Activity [14]: 106%
Activity [15]: 81%
Activity [16]: 96%
Activity [17]: 99%
Activity [18]: 116%
Activity [19]: 96%
Activity [20]: 97%
Activity [21]: 88%
GI50 [22]: 1370 nM
Activity [23]: 115%
GI50 [24]: 1480 nM
Activity [25]: 117%
Activity [26]: 126%
GI50 [27]: 1710 nM
Activity [28]: 94%
Activity [29]: 92%
Activity [30]: 74%
GI50 [31]: 338 nM
Activity [32]: 113%
Activity [33]: 94%
